Assay results from ChEMBL document CHEMBL4680268, “Pharmacomodulations of the benzoyl-thiosemicarbazide scaffold reveal antimicrobial agents targeting d-alanyl-d-alanine ligase in bacterio” (Eur J Med Chem, 2020).
In brackets after ≈: the same amount, converted by molar mass. Activity calls are given as the source filed them. The calls are words filed in the database; no cut-off is given here.

Legend:
Enterococcus faecalis [1] = assay: Inhibition of recombinant Enterococcus faecalis C-terminal His6-tagged DdlB expressed in Escherichia coli LMG194 assessed as residual activity using D-Ala as substrate at 100 uM preincubated with enzyme for 30 mins followed by substrate addition and measured after 20 mins by malachite green based colorimetric analysis relative to control; settings: time 50.0 min
Outline: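 Purified E. faecalis His-tagged DdlB (20 mg/L) preincubated 30 min at 30 °C with 100 µM compound and 500 µM ATP in 20 mM Tris-HCl pH 7.4, 10 mM MgCl₂, 10 mM KCl, 10% DMSO; 1 mM D-Ala added, 20 min at 30 °C. Phosphate detected with malachite green reagent, A650 after 25 min dark; residual activity versus no-inhibitor control, triplicate.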

[2] = Inhibition of recombinant Enterococcus faecalis C-terminal His6-tagged DdlB expressed in Escherichia coli LMG194 using D-Ala as substrate preincubated with enzyme for 30 mins followed by substrate addition and measured after 20 mins by malachite green based colorimetric analysis
Outline: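 DdlB (20 mg/L) malachite green phosphate assay: enzyme, inhibitor and 500 µM ATP preincubated 30 min at 30 °C in Tris-HCl pH 7.4 buffer with MgCl₂, KCl and 10% DMSO, then 1 mM D-Ala for 20 min; A650 read. IC₅₀ from 11 concentrations, also run with 0.01% Triton X-100; mean ± SD of triplicates, n ≥ 2; EC₅₀ given where maximal inhibition stayed below 50%.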

Staphylococcus aureus [3] = assay: Antibacterial activity against Staphylococcus aureus ATCC 25923 assessed as reduction in bacterial growth incubated for 18 to 24 hrs by broth microdilution method; assay type: functional; settings: time 18-24 hrs
Enterococcus faecalis [4] = assay: Antibacterial activity against Enterococcus faecalis ATCC 29212 assessed as reduction in bacterial growth incubated for 18 to 24 hrs by broth microdilution method; assay type: functional; settings: time 18-24 hrs
Enterococcus faecalis [5] = assay: Antibacterial activity against vancomycin resistant Enterococcus faecalis BM4390 harboring VanB mutant with inactive Ddl and constitutive expression of D-Ala-D-Lac assessed as reduction in bacterial growth incubated for 18 to 24 hrs by broth microdilution method; assay type: functional; settings: time 18-24 hrs
Outline: (§1)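 Broth microdilution in cation-adjusted Mueller-Hinton broth per CLSI; inoculum 10⁶ bacteria/mL. Two-fold serial dilutions, compound in broth with 5% DMSO mixed 1:1 with bacterial suspension, giving 2.5% DMSO final. Top concentration 0.1, 0.4 or 0.8 mM depending on solubility. Incubated 18–24 h at 37 °C. MIC = lowest concentration preventing visible growth.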

Enterococcus faecalis [6] = assay: Antibacterial activity against vancomycin resistant Enterococcus faecalis JH2-2::C1 harboring constitutive expression of Ddl and vanB ligase assessed as reduction in bacterial growth incubated for 18 to 24 hrs by broth microdilution method; assay type: functional; settings: time 18-24 hrs; outline: as §1
Enterococcus faecalis [7] = assay: Antibacterial activity against vancomycin resistant Enterococcus faecalis BM4575 harboring VanE genotype, constitutive expression of Ddl and VanE D-Ala-D-Ser ligase assessed as reduction in bacterial growth incubated for 18 to 24 hrs by broth microdilution method; assay type: functional; settings: time 18-24 hrs; outline: as §1
Staphylococcus aureus [8] = assay: Antibacterial activity against methicillin resistant and vancomycin intermediate resistant Staphylococcus aureus MU50 assessed as reduction in bacterial growth incubated for 18 to 24 hrs by broth microdilution method; assay type: functional; settings: time 18-24 hrs; outline: as §1
Staphylococcus aureus [9] = assay: Antibacterial activity against methicillin and linezolid resistant Staphylococcus aureus NRS119 assessed as reduction in bacterial growth incubated for 18 to 24 hrs by broth microdilution method; assay type: functional; settings: time 18-24 hrs; outline: as §1
Staphylococcus aureus [10] = assay: Antibacterial activity against community-acquired methicillin and erythromycin resistant Staphylococcus aureus SA325 assessed as reduction in bacterial growth incubated for 18 to 24 hrs by broth microdilution method; assay type: functional; settings: time 18-24 hrs; outline: as §1
Staphylococcus aureus [11] = assay: Antibacterial activity against hospital-acquired methicillin/ciprofloxacin and moxifloxacin resistant Staphylococcus aureus SA481 assessed as reduction in bacterial growth incubated for 18 to 24 hrs by broth microdilution method; assay type: functional; settings: time 18-24 hrs; outline: as §1
Staphylococcus aureus [12] = assay: Antibacterial activity against hospital-acquired vancomycin resistant Staphylococcus aureus VRS-1 assessed as reduction in bacterial growth incubated for 18 to 24 hrs by broth microdilution method; assay type: functional; settings: time 18-24 hrs; outline: as §1
Klebsiella pneumoniae = assay: Antibacterial activity against Klebsiella pneumoniae ATCC700603 assessed as reduction in bacterial growth incubated for 18 to 24 hrs by broth microdilution method; assay type: functional, organism-based; settings: 700603, time 18-24 hrs
Outline: (§2)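 Microdilution in cation-adjusted Mueller-Hinton broth per CLSI; two-fold compound series in CAMHB with 5% DMSO mixed 1:1 with bacterial suspension, giving 10⁶ bacteria/mL inoculum and 2.5% DMSO final. Top concentrations 0.1, 0.4 or 0.8 mM depending on solubility. Incubated 18–24 h at 37 °C; MIC read as lowest concentration preventing visible growth.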

Escherichia coli = assay: Antibacterial activity against Escherichia coli ATCC 25922 assessed as reduction in bacterial growth incubated for 18 to 24 hrs by broth microdilution method; assay type: functional, organism-based; settings: time 18-24 hrs; outline: as §2
Pseudomonas aeruginosa = assay: Antibacterial activity against Pseudomonas aeruginosa PAO1 assessed as reduction in bacterial growth incubated for 18 to 24 hrs by broth microdilution method; assay type: functional, organism-based; settings: time 18-24 hrs; outline: as §2
Cell membrane = assay: Disruption of bacterial cell membrane in Staphylococcus aureus ATCC 25923 assessed as increase in PI uptake at 1 to 5 times MIC measured every 10 mins for 2 hrs by PI dye based spectrophotometry
Outline: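 Mid-log S. aureus ATCC 25923 (grown in MHB from OD₆₀₀ 0.05) washed into BET buffer (pH 7.5) at 1.11×10⁶ CFU/mL with 12 nM propidium iodide; compound at 1, 2, 5× MIC, 5% DMSO final. SDS 0.5% positive, buffer negative control. Fluorescence (ex 532/em 620 nm) read in the dark every 10 min for 2 h; triplicate.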

O=C(NC(=S)NNC(=O)c1ccccc1O)c1ccccc1
Activity (Enterococcus faecalis [1]): > 50%
IC50 [2]: 810 nM
MIC (Staphylococcus aureus [3]): 100 µM (≈ 31.5 µg/mL)
MIC (Enterococcus faecalis [4]): 100 µM (≈ 31.5 µg/mL)
MIC (Enterococcus faecalis [5]): > 100 µM
MIC (Enterococcus faecalis [6]): > 100 µM
MIC (Enterococcus faecalis [7]): > 100 µM
MIC (Staphylococcus aureus [8]): > 100 µM
MIC (Staphylococcus aureus [9]): > 100 µM
MIC (Staphylococcus aureus [10]): 100 µM (≈ 31.5 µg/mL)
MIC (Staphylococcus aureus [11]): 100 µM (≈ 31.5 µg/mL)
MIC (Staphylococcus aureus [12]): 100 µM (≈ 31.5 µg/mL)
Activity (Klebsiella pneumoniae): inactive
Activity (Escherichia coli): inactive
Activity (Pseudomonas aeruginosa): inactive

Clc1ccc(Nc2nnc(-c3ccccc3)s2)cc1Cl
Activity (Enterococcus faecalis [1]): > 100%
MIC (Staphylococcus aureus [3]): > 100 µM
MIC (Enterococcus faecalis [4]): > 100 µM

O=C(NNC(=S)Nc1ccc(Cl)c(Cl)c1)c1ccccc1O
IC50 [2]: 1170 nM
MIC (Staphylococcus aureus [3]): 100 µM (≈ 35.6 µg/mL)
MIC (Enterococcus faecalis [4]): 50 µM (≈ 17.8 µg/mL)
MIC (Enterococcus faecalis [5]): 50 µM (≈ 17.8 µg/mL)
MIC (Enterococcus faecalis [6]): 100 µM (≈ 35.6 µg/mL)
MIC (Enterococcus faecalis [7]): 50 µM (≈ 17.8 µg/mL)
MIC (Staphylococcus aureus [8]): 100 µM (≈ 35.6 µg/mL)
MIC (Staphylococcus aureus [9]): 50 µM (≈ 17.8 µg/mL)
MIC (Staphylococcus aureus [10]): 50 µM (≈ 17.8 µg/mL)
MIC (Staphylococcus aureus [11]): 100 µM (≈ 35.6 µg/mL)
MIC (Staphylococcus aureus [12]): 50 µM (≈ 17.8 µg/mL)
Activity (Cell membrane): inactive
Activity (Klebsiella pneumoniae): inactive
Activity (Escherichia coli): inactive
Activity (Pseudomonas aeruginosa): inactive

O=C(NC(=S)NNC(=O)c1ccccc1O)c1ccc(Cl)c(Cl)c1
Activity (Enterococcus faecalis [1]): > 50%
IC50 [2]: 1150 nM
MIC (Staphylococcus aureus [3]): 25 µM (≈ 9.61 µg/mL)
MIC (Enterococcus faecalis [4]): 50 µM (≈ 19.2 µg/mL)
MIC (Enterococcus faecalis [5]): 25 µM (≈ 9.61 µg/mL)
MIC (Enterococcus faecalis [6]): 12.5 µM (≈ 4.8 µg/mL)
MIC (Enterococcus faecalis [7]): 50 µM (≈ 19.2 µg/mL)
MIC (Staphylococcus aureus [8]): 25 µM (≈ 9.61 µg/mL)
MIC (Staphylococcus aureus [9]): 25 µM (≈ 9.61 µg/mL)
MIC (Staphylococcus aureus [10]): 50 µM (≈ 19.2 µg/mL)
MIC (Staphylococcus aureus [11]): 25 µM (≈ 9.61 µg/mL)
MIC (Staphylococcus aureus [12]): 100 µM (≈ 38.4 µg/mL)
Activity (Klebsiella pneumoniae): inactive
Activity (Escherichia coli): inactive
Activity (Pseudomonas aeruginosa): inactive

Oc1ccccc1/C=N/NC(=S)Nc1ccccc1
Activity (Enterococcus faecalis [1]): > 50%
IC50 [2]: 2600 nM
MIC (Staphylococcus aureus [3]): > 400 µM
MIC (Enterococcus faecalis [4]): > 400 µM

O=C(NNC(=S)Nc1ccc(Cl)c(Cl)c1)c1ccccc1
Activity (Enterococcus faecalis [1]): > 100%
MIC (Staphylococcus aureus [3]): > 100 µM
MIC (Enterococcus faecalis [4]): > 100 µM

Fc1ccc2c(c1F)Oc1ccccc1-c1n[nH]c(=S)n1-2
Activity (Enterococcus faecalis [1]): > 100%
MIC (Staphylococcus aureus [3]): > 400 µM
MIC (Enterococcus faecalis [4]): > 400 µM

Oc1ccccc1-c1n[nH]c(=S)n1-c1ccc(F)c(F)c1
Activity (Enterococcus faecalis [1]): > 100%
MIC (Staphylococcus aureus [3]): > 400 µM
MIC (Enterococcus faecalis [4]): > 400 µM

COc1ccc(O)c(C(=O)NNC(=S)Nc2ccccc2)c1
IC50 [2]: 630 nM
MIC (Staphylococcus aureus [3]): > 100 µM
MIC (Enterococcus faecalis [4]): > 100 µM

COc1ccc(O)c(-c2n[nH]c(=S)n2-c2ccccc2)c1
Activity (Enterococcus faecalis [1]): > 50%
IC50 [2]: 133000 nM
MIC (Staphylococcus aureus [3]): > 800 µM
MIC (Enterococcus faecalis [4]): > 800 µM

Oc1ccccc1-c1nnc(S)n1-c1ccccc1
Activity (Enterococcus faecalis [1]): > 100%
MIC (Staphylococcus aureus [3]): > 800 µM
MIC (Enterococcus faecalis [4]): > 800 µM

O=C(O)c1cn(C2CC2)c2cc(N3CCNCC3)c(F)cc2c1=O [CIPROFLOXACIN]
MIC (Staphylococcus aureus [11]): 770 µM (≈ 255 µg/mL)

O=C(NNC(=S)Nc1ccc(C(F)(F)F)cc1)c1ccccc1O
IC50 [2]: 630 nM
MIC (Staphylococcus aureus [3]): 50 µM (≈ 17.8 µg/mL)
MIC (Enterococcus faecalis [4]): 50 µM (≈ 17.8 µg/mL)
MIC (Enterococcus faecalis [5]): > 100 µM
MIC (Enterococcus faecalis [6]): 100 µM (≈ 35.5 µg/mL)
MIC (Enterococcus faecalis [7]): 100 µM (≈ 35.5 µg/mL)
MIC (Staphylococcus aureus [8]): 100 µM (≈ 35.5 µg/mL)
MIC (Staphylococcus aureus [9]): 100 µM (≈ 35.5 µg/mL)
MIC (Staphylococcus aureus [10]): 100 µM (≈ 35.5 µg/mL)
MIC (Staphylococcus aureus [11]): 100 µM (≈ 35.5 µg/mL)
MIC (Staphylococcus aureus [12]): 100 µM (≈ 35.5 µg/mL)
Activity (Klebsiella pneumoniae): inactive
Activity (Escherichia coli): inactive
Activity (Pseudomonas aeruginosa): inactive

Nc1ccccc1-c1n[nH]c(=S)n1-c1ccccc1
Activity (Enterococcus faecalis [1]): > 100%
MIC (Staphylococcus aureus [3]): > 800 µM
MIC (Enterococcus faecalis [4]): > 800 µM
